High-throughput results (PubChem)
An excerpt weighted towards active compounds, which were near 2.2% of everything screened.
HTR2A ag: agonists of mouse serotonin 5-HT2A receptor (HTR2A). activation, % at 7.6 µM. P35363. hit rate 0.66% among 360,000. CHO-K1 mHTR2A beta-arrestin complementation, luminescence; percent of 30 µM serotonin response;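 active = activation above a run cutoff, the mean activation of all tested compounds plus 3 SD, cut at about 14% in these data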;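 also: 0% = plate median of compound wells and 100% = 30 µM serotonin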
CCR6 antag: antagonists of human CCR6 receptor | hit rate 0.49% among 340,000 | P51684 | inhibition, % at 20 µM | CHO-K1 CCR6 PathHunter beta-arrestin, luminescence, CCL20-stimulated;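 active = compounds whose inhibition of the agonist-driven luminescence signal at 20 µM reaches about 50%, limit read from the data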;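 also: cells stimulated with CCL20 at 14 nM final; plate controls were DMSO with CCL20 for no effect and DMSO without agonist for full effect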
APJ ag: activates the human apelin receptor APJ. P35414. CHO-K1 APJ PathHunter beta-arrestin, luminescence; 0% DMSO wells, 100% apelin. activation, % at 20 µM. hit rate 0.11% among 330,000. AID 2520;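 active = activation more than six SD over the plate average, tested at 20 µM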;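 also: 0% = DMSO alone and 100% = apelin-13 at 10 nM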
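Material: engineered CHO-K1 APJ arrestin reporter cells; amount: 1000 CHO-K1 reporter cells seeded per well; incubation: compound stimulation 90 min at 25 °C, detection 60 min; signal: luminescent beta-gal fragment complementation, chemiluminescent substrate; read-out basis: APJ agonist activity; controls: DMSO-only wells as negative, 10 nM Apelin-13 as positive control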
EBI2 antag: blocks human EBI2 receptor beta-arrestin signaling; hit rate 0.81% among 360,000; inhibition, % at 5 µM; EBI2 beta-arrestin recruitment, luminescence, 7a,25-OHC stimulated; P32249; in the data active = inhibition above about 38%;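 also: enzyme fragment complementation signal reports receptor beta-arrestin coupling in cells; 0% = agonist plus DMSO wells and 100% = wells without agonist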
Target sequence (P32249 whole entry, looked up, the tested form may be a part): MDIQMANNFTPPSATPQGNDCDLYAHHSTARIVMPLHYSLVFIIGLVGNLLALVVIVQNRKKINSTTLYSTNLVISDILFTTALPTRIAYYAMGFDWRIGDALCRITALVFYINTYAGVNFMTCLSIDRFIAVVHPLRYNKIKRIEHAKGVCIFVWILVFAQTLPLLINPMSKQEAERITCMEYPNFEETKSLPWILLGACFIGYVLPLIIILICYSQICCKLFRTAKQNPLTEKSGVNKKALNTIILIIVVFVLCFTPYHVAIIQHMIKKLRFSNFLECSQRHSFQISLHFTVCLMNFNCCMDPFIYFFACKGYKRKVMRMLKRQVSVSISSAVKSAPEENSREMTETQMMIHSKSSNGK
CXCR6 inh: CXCR6 (human) receptor inhibition | O00574 | CHO-K1 PathHunter CXCR6 beta-arrestin, luminescence | hit rate 0.36% among 360,000 | inhibition, % at 20 µM; in the data active = inhibition above about 34%, passing the limit was not always enough;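 also: antagonist mode with CXCL16 agonist at 10 nM final; 0% = 10 nM CXCL16 with DMSO and 100% = unstimulated wells without agonist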
APJ antagonist: APJ receptor antagonism; P35414; hit rate 0.32% among 330,000; AID 2521; CHO-K1 APJ beta-arrestin complementation, luminescence; inhibition, % at 20 µM;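 active = inhibition above about 40% at 20 µM, limit read from the data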;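 also: cells challenged with 10 nM apelin-13 agonist together with compound; plate controls were apelin-13 plus DMSO wells for no effect and DMSO wells lacking apelin-13 for full effect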
OPRM1 ag: counter-screen for mouse HTR2A agonists: human mu opioid receptor agonists; hit rate 5.3% among 2,300; activation, % at 9.3 µM; shares compounds with HTR2A ag; AID 624380; U2OS OPRM1 beta-arrestin PathHunter, luminescence; DMSO 0%, DAMGO 9.3 µM 100%;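 active = mean activation above the mean of DMSO-only wells plus 3 SD, cut at about 0.5% in these data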
HTR2A ag conf: mouse HTR2A agonism confirmed | shares compounds with HTR2A ag | CHO-K1 PathHunter beta-arrestin recruitment, luminescence; DMSO 0%, 30 µM serotonin 100% | activation, % at 7.6 µM | hit rate 19% among 2,300 | AID 624381;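 active = mean activation across triplicates above the hit threshold derived in the original primary screen, cut at about 15% in these data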
* hit, by the source's call; . = not tested or not shown; ! = a repeat was not active.

SMILES	HTR2A ag	CCR6 antag	APJ ag	EBI2 antag	CXCR6 inh	APJ antagonist	OPRM1 ag	HTR2A ag conf
Cc1ccc(NC(=O)CN(C)S(=O)(=O)c2ccc(Cl)s2)c(O)c1	17.8*	15.4	-1.7	-5.8	-7.5	-28.2	-0.8	-1.0
COc1ccccc1C(=O)COC(=O)c1cc(S(=O)(=O)N2CCCCC2)ccc1N1CCOCC1	17.5*	23.5	-2.8	26.0	2.4	-10.4	-0.3	-0.7
CC(=O)N1CCC(N2CCN(c3ccccc3F)CC2)CC1	26.3*	-5.8	-2.8	-9.7	-0.5	4.9	-0.5	63.5*
CCc1ccc(OCC(O)CN2CCN(c3ccccc3)CC2)cc1 (stereo not given)	14.9*!	3.3	0.5	25.2	-2.9	-12.5	-0.1	29.0*
CCOC(=O)CC1(C)Oc2cc(Cl)ccc2N1S(=O)(=O)c1ccc(C)cc1 (stereo not given)	-5.4	.	.	7.8	.	.	.	.
O=C(CSC1=Nc2ccccc2C2=NC(c3ccccc3)C(=O)N12)NC1CCCCC1 (stereo not given)	0.8	42.9	-10.6	8.6	29.7	14.1	.	.
CC(CC(c1ccccc1)N1CCc2ccccc2C1)=NO (stereo not given)	2.2	.	.	-3.5	4.8	.	.	.
C=CCNc1nc2cc(-c3ccc(C(=O)N4CCOCC4)cc3)sc2c(=O)n1C	1.2	.	.	0.3	4.5	.	.	.
O=C(CN1C(=O)NC2(CCCC2)C1=O)NCc1ccc(Cl)cc1	19.3*	12.0	-0.7	2.4	-3.1	-3.1	-0.5	-2.3
CC(C)c1cc(C(=O)Nc2cc(Br)ccc2O)no1	16.8*	6.7	1.3	-0.8	1.5	-13.0	0.7*	1.9
CCCS(=O)(=O)NC(=O)C1(C)CCN(C(=O)c2cc(F)cc(F)c2)C1 (stereo not given)	14.7*	.	.	8.2	-6.4	.	-0.7	-6.5
COc1ccc(CC(=O)N2CCN(c3ccccn3)CC2)cc1	1.4	0.9	-1.7	0.7	10.5	-11.1	.	.
Cc1nc(N2CCN(S(=O)(=O)c3cccs3)CC2)c2c(-c3ccccc3)c(C)sc2n1	-2.6	.	.	16.0	16.5	.	.	.
O=C(Nc1ccc2c(c1)OCO2)c1csc([C@H]2C[C@H](O)[C@@H](CO)O2)n1	3.7	.	.	-7.0	1.9	.	.	.
Cc1ccc(OCC(=O)OCC(=O)NC2CCCC2)cc1C	15.1*	6.7	-2.3	-3.2	-3.8	7.0	-0.2	3.5
CC1CC(C)CN(CCOCCSc2ccccc2)C1 (stereo not given)	15.6*	-2.3	-2.9	-0.6	-0.6	4.8	-0.5	1.4
CCCCN(C)C(=O)c1sc(=O)n(Cc2cc(Cl)ccc2OC)c1C	17.0*	.	.	2.6	3.4	.	-0.5	-6.2
NC(=O)c1cccc(-c2ccnc3c2CC(C(=O)NCc2ccccc2)O3)c1 (stereo not given)	2.9	.	.	-10.6	-1.7	.	.	.
CN(C)c1nc(Oc2ccc(C(=O)OCC(=O)Nc3ccccc3)cc2)nc(N(C)C)n1	8.3	3.4	-0.9	15.9	10.6	-12.1	.	.
CCCc1cc(=O)[nH]c(SCC(=O)N2c3ccccc3CC2C)n1 (stereo not given)	14.5*	1.1	-1.1	-1.0	-4.8	5.0	-0.4	-3.6
CN1CCc2c(sc(/N=C/c3cc(Cl)ccc3O)c2C#N)C1	19.3*	15.0	-0.6	-2.9	6.3	-8.3	-0.6	65.5*
O=C(O)c1ccc2c(c1Nc1ccccc1)C(=O)c1ccccc1C2=O	27.1*	23.4	2.1	-6.2	24.4	-36.8	-0.2	-5.9
